{"source": "paper PMC9380703", "about": "(RSC Advances, 2022)", "type_in_all_cases": "cell-based", "key": {"[1]": {"system": "A549 (non-small lung carcinoma) cells", "assay": "MTT cytotoxicity assay, A549 cells", "details": "Homo sapiens, A549, 48 h, read-out: IC50 ± SD A549", "in_short": "(§1)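 Cells exposed to test compounds for 48 h; viability read by MTT. IC50 computed from triplicate experiments and reported as mean ± SD, with paclitaxel as positive control. BEAS-2B normal lung epithelial cells assayed alongside the cancer lines.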"}, "[2]": {"system": "BEAS-2B (normal human lung epithelial cells)", "assay": "MTT cytotoxicity assay, BEAS-2B normal cells", "details": "48 h, read-out: IC50 ± SD BEAS-2B", "in_short": "as §1"}, "MCF-7 (breast cancer)": {"system": "MCF-7 (breast cancer)", "assay": "MTT cytotoxicity assay, MCF-7 cells", "details": "Homo sapiens, MCF7, 48 h, read-out: IC50 ± SD MCF-7", "in_short": "as §1"}, "[3]": {"system": "HeLa (human cervical cancer cells)", "assay": "MTT cytotoxicity assay, HeLa cells", "details": "48 h, read-out: IC50 ± SD HeLa", "in_short": "as §1"}}, "data": [{"smiles": "CC(=O)O[C@H]1C[C@H](O[C@H]2[C@@H](O)C[C@H](O[C@H]3[C@@H](O)C[C@H](O[C@H]4CC[C@@]5(C)[C@H](CC[C@@H]6[C@@H]5C[C@@H](O)[C@]5(C)[C@@H](C7=CC(=O)OC7)CC[C@]65O)C4)O[C@@H]3C)O[C@@H]2C)O[C@H](C)[C@H]1O", "note": "[Compound 8, acetyldigoxin]", "values": [{"measurement": "IC50", "setting": "[1]", "value": "150 ± 10", "unit": "nM"}, {"measurement": "IC50", "setting": "[2]", "value": "250 ± 60", "unit": "nM"}, {"measurement": "IC50", "setting": "MCF-7 (breast cancer)", "value": "190 ± 60", "unit": "nM"}, {"measurement": "IC50", "setting": "[3]", "value": "130 ± 7", "unit": "nM"}]}, {"smiles": "CC(=O)O[C@H]1C(=O)[C@@]2(C)[C@H]([C@H](OC(=O)c3ccccc3)[C@]3(O)C[C@H](OC(=O)[C@H](O)[C@@H](NC(=O)c4ccccc4)c4ccccc4)C(C)=C1C3(C)C)[C@]1(OC(C)=O)CO[C@@H]1C[C@@H]2O", "note": "[Paclitaxel, reference compound]", "values": [{"measurement": "IC50", "setting": "[1]", "value": "60 ± 40", "unit": "nM"}, {"measurement": "IC50", "setting": "[2]", "value": "130 ± 30", "unit": "nM"}, {"measurement": "IC50", "setting": "MCF-7 (breast cancer)", "value": "110 ± 50", "unit": "nM"}, {"measurement": "IC50", "setting": "[3]", "value": "20 ± 10", "unit": "nM"}]}, {"smiles": "CC(=O)O[C@H]1C[C@H](O[C@H]2[C@@H](O)C[C@H](O[C@H]3[C@@H](O)C[C@H](O[C@H]4CC[C@@]5(C)[C@H](CC[C@@H]6[C@@H]5C[C@@H](O)[C@]5(C)[C@@H](C7=CC(=O)OC7)CC[C@]65O)C4)O[C@@H]3C)O[C@@H]2C)O[C@H](C)[C@H]1O[C@@H]1O[C@H](CO)[C@@H](O)[C@H](O)[C@H]1O", "note": "[Compound 9, lanatoside C]", "values": [{"measurement": "IC50", "setting": "[1]", "value": "190 ± 30", "unit": "nM"}, {"measurement": "IC50", "setting": "[2]", "value": "370 ± 100", "unit": "nM"}, {"measurement": "IC50", "setting": "MCF-7 (breast cancer)", "value": "240 ± 110", "unit": "nM"}, {"measurement": "IC50", "setting": "[3]", "value": "130 ± 13", "unit": "nM"}]}, {"smiles": "C[C@]12CC[C@H](O)C[C@H]1CC[C@@H]1[C@@H]2C[C@@H](O)[C@]2(C)[C@@H](C3=CC(=O)OC3)CC[C@]12O", "note": "[Compound 6, digoxigenin]", "values": [{"measurement": "IC50", "setting": "[1]", "value": "1280 ± 230", "unit": "nM"}, {"measurement": "IC50", "setting": "[2]", "value": "2580 ± 110", "unit": "nM"}, {"measurement": "IC50", "setting": "MCF-7 (breast cancer)", "value": "1440 ± 10", "unit": "nM"}, {"measurement": "IC50", "setting": "[3]", "value": "770 ± 230", "unit": "nM"}]}]}
